The results in this text go back to ChEMBL document CHEMBL1149174, “Synthesis and structure-activity relationship of acrylamides as KCNQ2 potassium channel openers” (J Med Chem, 2004).

Sequence of Potassium voltage-gated channel subfamily KQT member 2 (Mus musculus) (Q9Z351 whole entry): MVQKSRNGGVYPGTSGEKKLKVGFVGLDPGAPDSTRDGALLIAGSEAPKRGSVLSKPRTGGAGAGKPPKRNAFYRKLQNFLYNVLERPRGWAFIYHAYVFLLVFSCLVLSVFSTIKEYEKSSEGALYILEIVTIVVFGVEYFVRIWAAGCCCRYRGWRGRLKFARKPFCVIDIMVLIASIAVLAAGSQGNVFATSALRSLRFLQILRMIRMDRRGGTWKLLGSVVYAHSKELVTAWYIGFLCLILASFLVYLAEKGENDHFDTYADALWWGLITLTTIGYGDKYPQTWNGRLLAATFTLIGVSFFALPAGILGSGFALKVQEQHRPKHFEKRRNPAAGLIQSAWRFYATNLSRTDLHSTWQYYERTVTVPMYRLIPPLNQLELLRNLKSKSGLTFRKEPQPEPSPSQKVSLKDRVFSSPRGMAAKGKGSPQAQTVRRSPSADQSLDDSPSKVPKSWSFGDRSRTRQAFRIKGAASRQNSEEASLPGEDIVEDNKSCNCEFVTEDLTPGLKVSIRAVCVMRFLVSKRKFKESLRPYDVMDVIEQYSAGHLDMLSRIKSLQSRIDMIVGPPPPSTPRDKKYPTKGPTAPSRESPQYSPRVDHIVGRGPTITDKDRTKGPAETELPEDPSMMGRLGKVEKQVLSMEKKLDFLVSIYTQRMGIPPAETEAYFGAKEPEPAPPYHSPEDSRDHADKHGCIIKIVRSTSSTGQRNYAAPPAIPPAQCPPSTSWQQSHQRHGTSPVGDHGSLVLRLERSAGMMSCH

The experiment addresses Potassium voltage-gated channel subfamily KQT member 2 (Mus musculus) (UniProt Q9Z351). In words: Ability to open cloned mKCNQ2 channel expressed in Xenopus laevis oocytes at 10 uM expressed as percent of compound-free control current at -40 mV. Particulars: Oocyte. In kind it is functional, cell-based. The method in brief: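 Two-electrode voltage clamp of Xenopus laevis oocytes injected with ~50 nL mKCNQ2 cRNA, kept at 17 °C in ND96 (mM: NaCl 90, KCl 1.0, CaCl2 1.0, MgCl2 1.0, HEPES 5.0, pH 7.5) with 5% horse serum and penicillin/streptomycin. Holding potential -90 mV, 10 mV steps from -80 to +40 mV. Current at -40 mV with 10 μM compound taken as % of compound-free control; mean ± SEM of ≥5 oocytes.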
The compound `C[C@H](NC(=O)/C=C/c1cc(F)ccc1F)c1cccc(N2CCOCC2)c1` registered a KCNQ2 current at -40 mV as percent of compound-free control of 102%. With `C[C@@H](c1cccc(N2CCOCC2)c1)N(C)C(=O)/C=C/c1ccccc1`, the KCNQ2 current at -40 mV as percent of compound-free control was found to be 72%. The compound `C[C@H](NC(=O)/C=C/c1ccccc1F)c1cccc(N2CCOCC2)c1` came in with a KCNQ2 current at -40 mV as percent of compound-free control of 121%. The figure for `C[C@H](NC(=O)/C=C/c1cccc(F)c1)c1cccc(N2CCOCC2)c1` is 127%; for `COc1ccccc1/C=C/C(=O)N[C@@H](C)c1cccc(N2CCOCC2)c1` it is 99%. With `O=C(/C=C/c1ccccc1)NCc1cccc(N2CCOCC2)c1`, the KCNQ2 current at -40 mV as percent of compound-free control stood at 110%.

`C[C@H](NC(=O)/C=C/c1ccccc1)c1cccc(N(C)C)c1` had a KCNQ2 current at -40 mV as percent of compound-free control of 110%. The value for `COc1ccc([C@H](C)NC(=O)/C=C/c2ccccc2)cc1N1CCOCC1` was 96%; that for `CC1CN(c2cccc([C@H](C)NC(=O)/C=C/c3ccccc3)c2)CC(C)O1` (stereo partly specified) was 138%; that for `COc1ccc(N2CCOCC2)cc1[C@H](C)NC(=O)/C=C/c1ccccc1` was 98%.

Turning to `COc1ccc(/C=C/C(=O)N[C@@H](C)c2cccc(N3CCOCC3)c2)cc1`, the KCNQ2 current at -40 mV as percent of compound-free control was 140%. The figure for `C[C@@H](NC(=O)/C=C/c1ccccc1)c1cccc(N2CCOCC2)c1` is 96%; for `C[C@H](NC(=O)/C=C/c1ccc(F)cc1F)c1cccc(N2CCOCC2)c1` it is 124%. For the compound `C[C@H](NC(=O)/C=C/c1ccccc1)c1cccc(N2CCOCC2)c1`, the KCNQ2 current at -40 mV as percent of compound-free control stood at 163%. In the case of `CC1=C(C(=O)N[C@@H](C)c2cccc(N3CCOCC3)c2)Cc2ccccc21`, the KCNQ2 current at -40 mV as percent of compound-free control turned out to be 101%. The value for `CC1CN(c2cccc([C@H](C)NC(=O)/C=C/c3ccccc3F)c2)CC(C)O1` (stereo partly specified) was 135%; that for `C[C@H](NC(=O)CCc1ccccc1)c1cccc(N2CCOCC2)c1` was 105%; that for `CC1CN(c2cccc([C@H](C)NC(=O)/C=C/c3ccc(F)cc3)c2)CC(C)O1` (stereo partly specified) was 133%.

`C[C@H](NC(=O)/C=C/c1ccccc1)c1cccc(N2CC3CC2CO3)c1` (stereo partly specified) had a KCNQ2 current at -40 mV as percent of compound-free control of 104%. The value for `C[C@H](NC/C=C/c1ccccc1)c1cccc(N2CCOCC2)c1` was 98%; that for `C[C@H](NC(=O)/C=C/c1ccc(F)cc1)c1ccc(F)c(N2CCOCC2)c1` was 142%; that for `C[C@H](NC(=O)/C=C/c1ccccc1)c1cccc(N2CCCOCC2)c1` was 110%. The value for `C[C@H](NC(=O)/C=C/c1ccccc1F)c1cccc(N2CCN(C)CC2)c1` was 107%; that for `C[C@H](NC(=O)/C=C/c1ccccc1)c1ccc(F)c(N2CCOCC2)c1` was 129%; that for `C[C@H](NC(=O)/C=C/c1ccc(F)cc1)c1cccc(N2CCOCC2)c1` was 88%.

`COc1cccc(/C=C/C(=O)N[C@@H](C)c2cccc(N3CCOCC3)c2)c1`: the KCNQ2 current at -40 mV as percent of compound-free control is 132%.
